Measured values as given in ChEMBL document CHEMBL1156797, “Synthesis and antiplasmodial activity of new indolone N-oxide derivatives” (J Med Chem, 2010).

Columns and labels:
[1] = Selectivity index, ratio of CC50 for human MCF7 cells to IC50 for chloroquine-resistant Plasmodium falciparum FcB1; type: functional
Method in brief: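 XTT 0.5 mg/mL added for 180 min, formazan read at 450 nm, value taken from dose–response curves, two experiments in triplicate. This CC50 is divided by the FcB1 IC50 to give the index.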

[2] = Cytotoxicity against human MCF7 cells after 48 hrs by MTT assay; type: cell-based
Plasmodium falciparum [3] = test: Antimalarial activity against chloroquine-resistant Plasmodium falciparum FcB1 assessed as [3H]hypoxanthine incorporation after 48 hrs by beta-counter; type: functional, organism-based; conditions: FcB1/Columbia
Method in brief: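 Primary assay (Toulouse) on FcB1 cultured in RPMI with 25 mM HEPES and 10% human serum, O RBCs. Serial dilutions in triplicate, 2% parasitaemia, 2% haematocrit, 48 h at 37 °C, 5% CO2. [3H]-hypoxanthine added at 24 h, freeze-thaw harvest, β-counting. IC50 by linear regression on the linear segment of the semilog inhibition curve. Three independent repeats.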

Plasmodium falciparum [4] = test: Antimalarial activity against Plasmodium falciparum K1 assessed as [3H]hypoxanthine incorporation by scintillation counting; type: functional, organism-based
Plasmodium falciparum [5] = test: Antimalarial activity against drug-sensitive Plasmodium falciparum 3D7 assessed as [3H]hypoxanthine incorporation by scintillation counting; type: functional, organism-based
Plasmodium falciparum [6] = test: Resistance index, ratio of IC50 for chloroquine-resistant Plasmodium falciparum FcB1 to IC50 for drug-sensitive Plasmodium falciparum 3D7; type: functional
Plasmodium falciparum [7] = test: Resistance index, ratio of IC50 for chloroquine-resistant Plasmodium falciparum K1 to IC50 for drug-sensitive Plasmodium falciparum 3D7; type: functional
[8] = Cytotoxicity against human KB cells after 72 hrs by alamar blue assay; type: cell-based
Method in brief: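 KB cells were seeded at 4×10^4 cells/mL in RPMI 1640 with 10% heat-inactivated FCS and left 24 h at 37 °C, 5% CO2. A dilution series was added in triplicate for 72 h, then AlamarBlue for 2–4 h. Fluorescence was read at ex 530/em 585 nm, with podophyllotoxin as positive control and values from curve fitting.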

Compound | Ratio CC50/IC50 [1] | CC50 at 48 h [2] [µM] | IC50 (Plasmodium falciparum [3]) [µM] | IC50 (Plasmodium falciparum [4]) [µM] | IC50 (Plasmodium falciparum [5]) [µM] | Ratio IC50 (Plasmodium falciparum [6]) | Ratio IC50 (Plasmodium falciparum [7]) | CC50 at 72 h [8] [µM]
COc1ccc2c(c1)C(=O)C(c1ccc(OC)c(C)c1)=[N+]2[O-] | >764 | > 33.6 | 0.044 |  |  |  |  | 
COc1ccc2c(c1)C(=O)C(c1ccc(C(C)=O)cc1)=[N+]2[O-] |  | 40.2 | 0.256 |  |  |  |  | 
O=C1C(c2ccc(Cl)c(Cl)c2)=[N+]([O-])c2cc3c(cc21)OCO3 | 38.1 | 7.4 | 0.195 |  |  |  |  | 
CCc1ccc(C2=[N+]([O-])c3ccccc3C2=O)cc1 | >14 | > 39.8 | 2.75 |  |  |  |  | 
COc1ccc2c(c1)C(=O)C(c1ccccc1Cl)=[N+]2[O-] |  |  | 1.13 |  |  |  |  | 
COc1ccc2cc(C3=[N+]([O-])c4cc5c(cc4C3=O)OCO5)ccc2c1 |  | 25.6 |  |  |  |  |  | 
O=C1C(c2ccc(Cl)c(C(F)(F)F)c2)=[N+]([O-])c2ccccc21 | 1.9 | 2 | 1.04 |  |  |  |  | 
O=C1C(c2ccc(Oc3ccccc3)cc2)=[N+]([O-])c2cc(OCc3ccccc3)ccc21 | 3.2 | 2.2 | 0.665 |  |  |  |  | 
COc1cc2c(cc1OC)[N+]([O-])=C(c1ccc(C)cc1)C2=O |  |  | 0.265 |  |  |  |  | 
O=C1C(c2ccc([N+](=O)[O-])cc2)=[N+]([O-])c2ccccc21 |  | 2.8 | 0.056 |  |  |  |  | 
COc1ccc2c(c1)C(=O)C(c1ccccc1)=[N+]2[O-] | 73 | 13.4 | 0.184 |  |  |  |  | 
COc1ccc(C2=[N+]([O-])c3cc(Cl)ccc3C2=O)cc1 | 116.5 | 22.2 | 0.191 |  |  |  |  | 
COc1ccc(C2=[N+]([O-])c3cc(C(F)(F)F)ccc3C2=O)cc1 | 58.8 | 7.9 | 0.135 |  |  |  |  | 
COc1ccc2cc(C3=[N+]([O-])c4cc(OCc5ccccc5)ccc4C3=O)ccc2c1 |  |  | 0.73 |  |  |  |  | 
COc1ccc(C2=[N+]([O-])c3cc([N+](=O)[O-])ccc3C2=O)cc1 | 63.2 | 21.8 | 0.345 |  |  |  |  | 
CCN(CC)c1ccc(C2=[N+]([O-])c3ccc(OC)cc3C2=O)cc1 | 134 | 17.6 | 0.131 |  |  |  |  | 
O=C1C(c2ccc(F)cc2)=[N+]([O-])c2ccccc21 | 72.5 | 8.7 | 0.12 |  |  |  |  | 
O=C1C(c2ccc(Oc3ccccc3)cc2)=[N+]([O-])c2ccccc21 | 42 | 11.1 | 0.264 | 0.06 | 0.148 | 1.8 | 0.4 | 
COc1ccc2c(c1)C(=O)C(c1ccc(N)cc1)=[N+]2[O-] | 528 | 12.7 | 0.024 |  |  |  |  | 
O=C1C(c2ccc(CO)cc2)=[N+]([O-])c2ccccc21 | 10 | 39.5 | 3.95 |  |  |  |  | 
O=C1C(c2ccc(C(F)(F)F)cc2)=[N+]([O-])c2ccccc21 | 29 | 34.3 | 1.17 |  |  |  |  | 
COc1ccc2c(c1)C(=O)C(c1ccc(OC(F)(F)F)cc1)=[N+]2[O-] | 415 | 8.3 | 0.02 | 0.081 | 0.03 | 0.7 | 2.7 | 11
CCC1=[N+]([O-])c2cc3c(cc2C1=O)OCO3 | 16 | 59 | 3.56 |  |  |  |  | 
O=C1C(c2ccc(F)cc2)=[N+]([O-])c2cc3c(cc21)OCO3 |  |  | 1.71 |  |  |  |  | 
COc1ccc2c(c1)C(=O)C(c1cc(OC)c3ccccc3c1)=[N+]2[O-] | 107 | 14.4 | 0.135 |  |  |  |  | 
COc1ccc2c(c1)C(=O)C(c1ccc(NC(C)=O)cc1)=[N+]2[O-] | 18.5 | 7.4 | 0.4 |  |  |  |  | 
COc1ccc(C2=[N+]([O-])c3ccc(OC)cc3C2=O)c(C)c1 | 0.3 | 0.3 | 1.04 |  |  |  |  | 
